Consider one substance from PMC11025564 (The journal of physical chemistry. B, 2018).

The test system of the assay is integrin αIIbβ3 TM complex. Type of assay: binding, Human. The conditions noted are these: ITC, 28 °C, same bicelles. An outline of the steps: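 β3 TM peptide (10 μM in cell) titrated with αIIb TM peptide in 10 s injections until saturation. Medium: 43 mM DHPC, 17 mM POPC, 25 mM sodium phosphate, pH 7.4, with 9 mM free DHPC. Heats of dilution of both peptides were subtracted. ΔH° and mole-fraction K_XY were fitted with 1:1 stoichiometry fixed. Peptide amounts were set by UV absorbance.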

Turning to “αIIb + β3: Human integrin αIIb(A958-P998) and β3(P685-F727) TM peptides incorporating β3(C687S), recombinantly produced; wild-type pair”, the “ΔG°” value (ΔG° = −RT ln KXY) is -4.84 ± 0.01 kcal/mol. Further, the “TΔS°” value (ΔS° = (ΔH° − ΔG°)/T) was -11.1 ± 0.1 kcal/mol.
